# Source: ChEMBL document CHEMBL4311996 (Bioorg Med Chem Lett, 2019)
# Experiments:
# [1] = test system: Middle East respiratory syndrome-related coronavirus; experiment: Antiviral activity against MERS-CoV KOR/KNIH/002_05_2015 infected in African green monkey Vero cells expressing viral spike protein by immunofluorescence assay; type: functional, organism-based; settings: KOR/KNIH/002_05_2015, Vero
# Vero = experiment: (§1) Cytotoxicity against African green monkey Vero cells assessed as reduction in cell viability; type: cell-based; settings: chlorocebus sabaeus, vero
# [2] = as §1; type: cell-based; settings: chlorocebus sabaeus, Vero cells
# [3] = Metabolic stability in human microsomes assessed as parent compound remaining measured after 30 mins; type: ADME, Microsome; settings: read-out: Stability
# [4] = Metabolic stability in rat microsomes assessed as parent compound remaining measured after 30 mins; type: ADME, Microsome; settings: read-out: Stability
# [5] = Metabolic stability in mouse microsomes assessed as parent compound remaining measured after 30 mins; type: ADME, Microsome; settings: read-out: Stability
# [6] = target: Voltage-gated inwardly rectifying potassium channel KCNH2 (Homo sapiens, UniProt Q12809); experiment: Binding affinity to human ERG
# HFL1 = experiment: Cytotoxicity against human HFL1 cells assessed as reduction in cell viability; type: cell-based
# L929 = experiment: Cytotoxicity against mouse L929 cells assessed as reduction in cell viability; type: cell-based
# NIH3T3 = experiment: Cytotoxicity against mouse NIH/3T3 cells assessed as reduction in cell viability; type: cell-based
# CHO-K1 = experiment: Cytotoxicity against CHOK1 cells assessed as reduction in cell viability; type: cell-based; settings: Cricetulus griseus
# [7] = Cmax in rat at 5 mg/kg, po; type: ADME, organism-based; design: dose 5 mg/kg, route oral; settings: in vivo
# Procedure, shortened: (§2)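 Rats given single doses, 2 mg/kg intravenously or 5 mg/kg orally, with three animals per route (n = 3). Each parameter is taken from three determinations.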
# [8] = Half life in rat at 2 mg/kg, iv; type: ADME, organism-based; settings: in vivo
# [9] = AUC (0 to 24 hrs) in rat at 2 mg/kg, iv; type: ADME, organism-based; design: time < 24 hr, dose 2 mg/kg, route intravenous; settings: in vivo; procedure, shortened: as §2
# [10] = AUC (0 to infinity) in rat at 2 mg/kg, iv; type: ADME, organism-based; design: dose 2 mg/kg, route intravenous, time infinity; settings: in vivo; procedure, shortened: as §2
# [11] = Clearance in rat at 2 mg/kg, iv; type: ADME, organism-based; settings: in vivo; procedure, shortened: as §2
# [12] = Oral bioavailability in rat at 5 mg/kg; type: ADME, organism-based; settings: in vivo
# Procedure, shortened: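 Rats dosed at 5 mg/kg p.o., with comparison i.v. dosing at 2 mg/kg; n = 3 per route, three determinations.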
# Sequence of Voltage-gated inwardly rectifying potassium channel KCNH2 (Q12809 whole entry): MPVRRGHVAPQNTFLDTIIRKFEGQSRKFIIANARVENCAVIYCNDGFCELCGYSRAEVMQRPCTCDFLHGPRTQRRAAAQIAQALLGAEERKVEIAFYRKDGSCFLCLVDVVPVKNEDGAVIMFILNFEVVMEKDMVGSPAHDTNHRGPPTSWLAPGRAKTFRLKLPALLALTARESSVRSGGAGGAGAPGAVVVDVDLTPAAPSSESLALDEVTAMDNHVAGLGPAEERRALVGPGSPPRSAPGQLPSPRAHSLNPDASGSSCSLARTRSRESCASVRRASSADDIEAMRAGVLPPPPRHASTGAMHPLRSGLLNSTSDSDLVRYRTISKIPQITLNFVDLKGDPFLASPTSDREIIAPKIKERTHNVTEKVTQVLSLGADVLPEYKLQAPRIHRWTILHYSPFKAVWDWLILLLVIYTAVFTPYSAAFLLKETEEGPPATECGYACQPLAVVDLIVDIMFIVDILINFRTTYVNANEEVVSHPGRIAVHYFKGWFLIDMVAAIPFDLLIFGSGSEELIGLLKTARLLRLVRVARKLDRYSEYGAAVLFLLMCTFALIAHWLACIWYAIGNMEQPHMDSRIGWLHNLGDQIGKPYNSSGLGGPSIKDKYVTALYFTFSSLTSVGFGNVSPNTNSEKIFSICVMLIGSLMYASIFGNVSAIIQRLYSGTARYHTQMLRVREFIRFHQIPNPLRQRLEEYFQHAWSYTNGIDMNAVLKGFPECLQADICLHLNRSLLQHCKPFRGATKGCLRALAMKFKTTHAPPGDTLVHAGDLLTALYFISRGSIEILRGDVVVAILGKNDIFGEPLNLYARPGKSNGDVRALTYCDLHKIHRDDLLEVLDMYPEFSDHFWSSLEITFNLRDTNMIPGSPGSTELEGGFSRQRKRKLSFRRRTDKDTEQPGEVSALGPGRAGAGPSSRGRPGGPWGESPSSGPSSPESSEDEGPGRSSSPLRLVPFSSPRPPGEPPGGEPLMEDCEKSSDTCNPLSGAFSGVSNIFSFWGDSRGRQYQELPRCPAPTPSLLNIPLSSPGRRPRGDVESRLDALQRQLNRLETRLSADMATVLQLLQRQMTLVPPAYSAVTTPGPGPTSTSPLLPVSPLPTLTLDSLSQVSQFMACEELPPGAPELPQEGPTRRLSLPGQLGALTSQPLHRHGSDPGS
SMILES,IC50 [1] [µM],CC50 (Vero) [µM],further results
CC(=O)c1c(Nc2ccc(Br)cc2)[nH]c2c(F)cc(F)cc2c1=O,1.13,> 25,–
CC(=O)c1c(Nc2ccc(F)c(F)c2F)[nH]c2c(F)cc(F)cc2c1=O,0.53,> 25,–
CCCCNc1[nH]c2c(F)cc(F)cc2c(=O)c1C(C)=O,> 25,> 25,–
CC(=O)c1c(NCc2ccc(F)cc2)[nH]c2c(F)cc(F)cc2c1=O,17.6,> 25,–
CC(=O)c1c(OCc2ccc(Cl)c(Cl)c2)[nH]c2c(F)cc(F)cc2c1=O,7.8,> 25,–
CC(=O)c1c(Nc2ccc(Cl)cc2)[nH]c2c(F)cc(F)cc2c1=O,1.44,> 25,–
COc1ccc(Nc2[nH]c3c(F)cc(F)cc3c(=O)c2C(C)=O)cc1,> 25,> 25,–
CC(C)C(=O)c1c(Nc2ccc(F)cc2F)[nH]c2c(Cl)cc(Cl)c(Cl)c2c1=O,0.129,–,CC50 [2]: > 25 µM
CC(=O)c1c(N2CCCCC2)[nH]c2c(F)cc(F)cc2c1=O,> 25,> 25,–
CC(C)C(=O)c1c(Nc2ccc(F)cc2F)[nH]c2c(F)cc(F)cc2c1=O,0.79,> 25,–
CC(=O)c1c(N2CCOCC2)[nH]c2c(F)cc(F)cc2c1=O,> 25,> 25,–
CC(=O)c1c(NC(C)C)[nH]c2c(C(F)(F)F)cc(Cl)cc2c1=O,0.77,> 25,–
CC(=O)c1c(NC(C)C)[nH]c2c(C(C)C)cccc2c1=O,> 25,–,–
CC(C)C(=O)c1c(Nc2ccc(F)c(F)c2F)[nH]c2c(F)cc(F)cc2c1=O,0.086,> 25,remaining at 0.5 h [3]: 52%; remaining at 0.5 h [4]: 44%; remaining at 0.5 h [5]: 35%; IC50 [6]: 6.9 µM; IC50 (HFL1): 15.6 µM; IC50 (L929): 15.8 µM; IC50 (NIH3T3): 65.6 µM; IC50 (CHO-K1): 6.9 µM; Cmax [7]: 2320 ng/mL; half-life [8]: 4.6 h; AUC [9]: 28300 ng·h/mL; AUC(0-inf) [10]: 28900 ng·h/mL; clearance [11]: 1.17 mL/min/kg; F [12]: 56%
CC(=O)c1c(Nc2ccc(F)cc2F)[nH]c2c(F)cc(Cl)cc2c1=O,0.98,> 25,–
CC(C)Nc1[nH]c2c(C(F)(F)F)cc(Cl)cc2c(=O)c1C(=O)c1ccccc1,> 25,–,–
CC(C)C(=O)c1c(Nc2ccc(F)cc2F)[nH]c2c(C(F)(F)F)cc(Cl)cc2c1=O,0.13,7.3,–
CC(=O)c1c(NCc2ccc(F)cc2F)[nH]c2c(F)cc(F)cc2c1=O,5.9,> 25,–
CC(=O)c1c(Nc2ccc(F)cc2F)[nH]c2c(C(F)(F)F)cc(Cl)cc2c1=O,0.15,7.3,–
CC(=O)c1c(Nc2ccc(F)cc2F)[nH]c2c(F)cc(F)cc2c1=O,1.06,> 25,–
CC(C)C(=O)c1c(Nc2ccc(F)c(F)c2F)[nH]c2c(Cl)ccc(Cl)c2c1=O,0.166,10.9,–
COc1cccc(Nc2[nH]c3c(F)cc(F)cc3c(=O)c2C(C)=O)c1,> 25,> 25,–
CC(=O)c1c(Nc2ccc(F)cc2F)[nH]c2c(Cl)cc(Cl)c(Cl)c2c1=O,0.29,> 25,–
CC(C)C(=O)c1c(Nc2ccc(F)c(F)c2F)[nH]c2c(Cl)cc(Cl)c(Cl)c2c1=O,0.1,6.4,–
CC(=O)c1c(Nc2ccc(F)cc2F)[nH]c2c([N+](=O)[O-])cc(Cl)cc2c1=O,1.16,> 25,–
COc1ccc(CNc2[nH]c3c(F)cc(F)cc3c(=O)c2C(C)=O)cc1,> 25,> 25,–
CC(=O)c1c(NC(C)C)[nH]c2c(C)cc(C)cc2c1=O,> 25,–,–
